Series [1] concerns the target T1, ATP-dependent translocase ABCB1 (Homo sapiens, UniProt P08183). Description: Inhibition of ABCB1 in human SW620/AD300 cells assessed as intracellular accumulation of paclitaxel up to 4 uM treated at 2 hrs post paclitaxel treatment for 30 mins in paclitaxel free medium by HPLC analysis. To be noted: 0.5 h. The class given is cell-based. An outline of the steps: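 Equal numbers of SW620/AD300 cells loaded with 6 µg/mL paclitaxel 2 h, then held in paclitaxel-free medium with or without compound 30 min at 37℃; cells harvested, disrupted by ultrasound, extracted with ethyl acetate and paclitaxel quantified by HPLC.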

A short description of series [2]: Cytotoxicity against human SW620/AD300 cells assessed as survival at 2 uM after 72 hrs by MTT assay relative to control. Conditions: read-out: Survival. The class given is cell-based.
Series [3] addresses T1, ATP-dependent translocase ABCB1. Description: Inhibition of ABCB1 in human SW620/AD300 cells assessed as potentiation of paclitaxel-induced cytotoxicity by measuring fold reduction in paclitaxel IC50 at 0.5 uM after 72 hrs by MTT assay. The class given is cell-based. An outline of the steps: (§1)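 SW620/AD300 cells (~5×10^3/well) treated with graded paclitaxel with or without modulator (2 µM, or 0.5-2 µM in dose series; 0.1% DMSO solvent control) for 72 h; MTT (5 mg/mL stock) added 4 h, absorbance 490 nm. IC50 as mean ± SD of three independent runs; reversal fold = paclitaxel IC50 without/with modulator.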

For series [4] the target is unchanged. Briefly: Inhibition of ABCB1 in human SW620/AD300 cells assessed as potentiation of paclitaxel-induced cytotoxicity after 72 hrs by MTT assay. The class given is cell-based. An outline of the steps: as §1
For orientation: Tetrazolium assays rely on reduction of a dye to a coloured formazan, in cell work by metabolically active cells.

In series [5] the test system is SW620/AD300. Briefly: Effect on ABCB1 expression in human SW620/AD300 cells up to 4 uM after 48 hrs by Western blot analysis. The class given is functional, cell-based. In outline:
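SW620/AD300 cells exposed to compound at 0, 1, 2 or 4 µM for 48 h, lysed, ultracentrifuged, protein quantified by BCA; equal protein run on SDS-PAGE, wet-transferred to nitrocellulose, primary antibody overnight at 4℃, secondary 2 h at room temperature, enhanced chemiluminescence detection; GAPDH as loading control.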

For series [6], the system named is SW620/AD300. Description: Effect on subcellular localization of ABCB1 in human SW620/AD300 cells at 2 uM after 48 hrs by Hoechst 33258 staining-based immunofluorescence assay. The class given is functional, cell-based. In outline:
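About 1×10^4 cells on coverslips incubated with compound 48 h, fixed in 4% paraformaldehyde ≥20 min, blocked 2 h in PBS with 5% BSA, anti-ABCB1 primary overnight at 4℃, Alexa Fluor 488 anti-goat secondary 2 h, nuclei stained with Hoechst 33258 20 min; imaged by laser scanning confocal microscopy.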

Series [7] deals with T1, ATP-dependent translocase ABCB1. Briefly: Inhibition of ABCB1 in human SW620/AD300 cells assessed as accumulation of rhodamine 123 preincubated for 4 hrs followed by rhodamine 123 addition measured after 30 mins by flow cytometry. The class given is cell-based. Conditions: 0.5 h. (In general: In flow cytometry, cells or beads pass a laser one at a time.)
For series [8], the system named is SW-620. Description: Increase in rhodamine 123 accumulation in human SW620 cells up to 4 uM preincubated for 4 hrs followed by rhodamine 123 addition measured after 30 mins by flow cytometry. The class given is functional, cell-based.
Series [9] concerns the target T1, ATP-dependent translocase ABCB1. Briefly: Inhibition of ABCB1 in human SW620/AD300 cells assessed as intracellular accumulation of [3H]-paclitaxel up to 4 uM preincubated for 4 hrs followed by [3H]-paclitaxel addition measured after 2 hrs by liquid scintillation counting method. The class given is cell-based. An outline of the steps: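 Cells pre-exposed with or without compound at various concentrations 4 h at 37°C, then 0.1 µM [3H]-paclitaxel added for 2 h in continued presence of treatment; washed three times in cold PBS, lysed, radioactivity counted by liquid scintillation. Mean ± SD of three independent assays.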

The target is the same in series [10]. Description: Inhibition of ABCB1 in human SW620/AD300 cells assessed as reduction in [3H]-paclitaxel efflux preincubated for 4 hrs followed by [3H]-paclitaxel addition for 2 hrs measured after 120 mins by liquid scintillation counting method. The class given is cell-based. An outline of the steps:
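After 2 h loading with 0.1 µM [3H]-paclitaxel (following 4 h compound pre-exposure), SW620 or SW620/AD300 cells moved to label-free medium for a 2 h efflux phase; samples taken at 0, 30, 60 and 120 min and radioactivity counted by liquid scintillation. Three independent assays, mean ± SD.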

The next series deals with Cytochrome P450 3A4 (Homo sapiens, UniProt P08684). Briefly: Inhibition of recombinant human CYP3A4 in presence of NADPH generating system by fluorescence assay. The class given is ADME.
Cytochrome P450 3A4, sequence (P08684 whole entry): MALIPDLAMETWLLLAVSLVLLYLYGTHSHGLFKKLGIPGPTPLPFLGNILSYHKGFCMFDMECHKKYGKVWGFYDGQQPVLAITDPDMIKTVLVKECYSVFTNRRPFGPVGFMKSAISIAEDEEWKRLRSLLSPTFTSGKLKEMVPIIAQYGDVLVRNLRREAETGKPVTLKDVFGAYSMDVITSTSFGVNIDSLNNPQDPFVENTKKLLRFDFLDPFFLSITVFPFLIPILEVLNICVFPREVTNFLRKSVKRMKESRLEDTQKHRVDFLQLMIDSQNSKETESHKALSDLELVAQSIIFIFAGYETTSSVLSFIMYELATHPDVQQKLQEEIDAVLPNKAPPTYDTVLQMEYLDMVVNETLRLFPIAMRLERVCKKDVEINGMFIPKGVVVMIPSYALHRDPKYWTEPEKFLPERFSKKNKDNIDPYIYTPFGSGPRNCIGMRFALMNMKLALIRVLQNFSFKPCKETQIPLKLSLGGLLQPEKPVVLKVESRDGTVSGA
For series [11], the target named is T1, ATP-dependent translocase ABCB1. Description: Inhibition of ABCB1 in human KB-C2 cells assessed as potentiation of vincristine-induced cytotoxicity by measuring fold reduction in vincristine IC50 at 1 uM preincubated for 4 hrs followed by vincristine addition measured after 72 hrs by MTT assay. The class given is cell-based.
The target of series [12] is T2, Multidrug resistance-associated protein 1 (Homo sapiens, UniProt P33527). Description: Inhibition of ABCC1 in human KB-CV60 cells assessed as potentiation of vincristine-induced cytotoxicity by measuring fold reduction in vincristine IC50 at 1 uM preincubated for 4 hrs followed by vincristine addition measured after 72 hrs by MTT assay. The class given is cell-based. An outline of the steps: (§2)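 KB-CV60 and HEK293/ABCC1 cells (transfected line kept in 2 mg/mL G418) given graded vincristine with or without modulator for 72 h; MK571 25 µM reference; viability by MTT read at 490 nm. IC50 from three independent repeats, mean ± SD; reversal fold = vincristine IC50 ratio without/with modulator.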
T2 sequence (P33527 whole entry): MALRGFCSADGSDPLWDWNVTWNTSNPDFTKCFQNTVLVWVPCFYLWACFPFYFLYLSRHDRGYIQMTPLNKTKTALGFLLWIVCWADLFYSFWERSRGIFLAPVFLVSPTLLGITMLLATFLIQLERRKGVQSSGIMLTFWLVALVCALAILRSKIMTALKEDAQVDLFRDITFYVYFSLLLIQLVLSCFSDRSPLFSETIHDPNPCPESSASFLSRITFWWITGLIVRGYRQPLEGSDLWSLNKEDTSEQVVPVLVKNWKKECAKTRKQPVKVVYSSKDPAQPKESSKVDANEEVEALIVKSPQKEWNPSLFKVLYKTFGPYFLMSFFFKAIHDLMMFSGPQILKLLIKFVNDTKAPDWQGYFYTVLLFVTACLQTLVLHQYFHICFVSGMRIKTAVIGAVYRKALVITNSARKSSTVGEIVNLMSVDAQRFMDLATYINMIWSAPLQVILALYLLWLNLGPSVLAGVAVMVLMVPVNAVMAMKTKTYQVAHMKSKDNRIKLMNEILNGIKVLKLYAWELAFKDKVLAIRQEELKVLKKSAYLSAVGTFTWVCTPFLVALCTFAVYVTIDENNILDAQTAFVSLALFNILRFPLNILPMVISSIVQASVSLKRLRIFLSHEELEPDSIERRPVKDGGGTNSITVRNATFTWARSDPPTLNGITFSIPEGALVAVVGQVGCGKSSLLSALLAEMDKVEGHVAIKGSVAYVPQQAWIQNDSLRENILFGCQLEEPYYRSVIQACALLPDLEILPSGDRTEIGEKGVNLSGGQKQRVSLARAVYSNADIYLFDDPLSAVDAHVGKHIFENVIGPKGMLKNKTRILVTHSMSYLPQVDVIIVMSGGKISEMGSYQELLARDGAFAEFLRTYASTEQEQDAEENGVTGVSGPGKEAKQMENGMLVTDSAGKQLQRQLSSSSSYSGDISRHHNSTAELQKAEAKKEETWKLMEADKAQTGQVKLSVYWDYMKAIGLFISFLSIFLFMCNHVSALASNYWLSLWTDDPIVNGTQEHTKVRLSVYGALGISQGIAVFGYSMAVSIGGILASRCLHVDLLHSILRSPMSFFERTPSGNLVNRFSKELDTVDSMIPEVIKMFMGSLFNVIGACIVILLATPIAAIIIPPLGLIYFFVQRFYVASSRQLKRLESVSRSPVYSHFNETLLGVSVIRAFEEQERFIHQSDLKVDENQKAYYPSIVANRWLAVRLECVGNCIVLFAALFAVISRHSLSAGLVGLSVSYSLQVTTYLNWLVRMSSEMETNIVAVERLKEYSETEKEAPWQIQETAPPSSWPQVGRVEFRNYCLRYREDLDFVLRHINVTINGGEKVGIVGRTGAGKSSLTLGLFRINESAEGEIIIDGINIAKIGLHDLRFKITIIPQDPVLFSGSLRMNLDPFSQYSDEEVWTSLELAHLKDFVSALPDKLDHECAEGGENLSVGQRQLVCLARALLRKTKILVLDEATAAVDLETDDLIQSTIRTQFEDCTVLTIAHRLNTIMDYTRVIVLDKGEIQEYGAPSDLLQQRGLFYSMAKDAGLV

The target in series [13] is T2, Multidrug resistance-associated protein 1. Briefly: Inhibition of ABCC1 (unknown origin) expressed in HEK293 cells assessed as potentiation of vincristine-induced cytotoxicity by measuring fold reduction in vincristine IC50 at 1 uM preincubated for 4 hrs followed by vincristine addition measured after 72 hrs by MTT assay. The class given is cell-based. In outline: as §2

The test system of series [14] is SW620/AD300. Description: Antitumor activity against ABCB1 overexpressing human SW620/AD300 cells xenografted in BALB/c nude mouse assessed as reduction in tumor volume at 20 mg/kg/day, po measured after 21 days. The class given is functional, organism-based. In outline:
(§3)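 Female BALB/c nude mice (18-20 g, 5-6 weeks) bearing SW620/AD300 xenografts; grouping once tumours reached 100 mm3: saline vehicle […] ip, paclitaxel 5 mg/kg every 3 days ip, test agent 20 mg/kg/day orally, or the combination. Body weight and tumour volume recorded every 2 days over 21 days; tumours excised and weighed at end.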
For orientation: Xenograft models place foreign cells or tissue in a host animal.

The test system of series [15] is SW620/AD300. Description: Antitumor activity against ABCB1 overexpressing human SW620/AD300 cells xenografted in BALB/c nude mouse assessed as reduction in tumor volume at 20 mg/kg/day, po cotreated with 5 mg/kg, ip paclitaxel measured after 21 days. The class given is functional, organism-based. In outline: as §3
The subject of another series is Mus musculus. Briefly: Toxicity in nude BALB/c mouse xenografted with ABCB1 overexpressing human SW620/AD300 cells assessed as change in body weight at 20 mg/kg/day, po cotreated with 5 mg/kg, ip paclitaxel measured after 21 days. The class given is organism-based. Conditions: in vivo, 504 h. An outline of the steps: as §3
Series [16] concerns SW-620. Description: Inhibition of rhodamine 123 efflux in human SW620 cells up to 4 uM preincubated for 4 hrs followed by 30 mins incubation in Rho-123 containing medium and subsequent incubation in Rho-123 free medium up to 120 mins by flow cytometry. The class given is functional, cell-based. An outline of the steps: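 Cells loaded with rhodamine 123 as in the accumulation assay (4 h compound pre-exposure, 1 µg/mL dye 30 min, 37℃), then kept in dye-free medium with or without reversal agent for 30, 60, 90 or 120 min at 37℃; intracellular fluorescence read by flow cytometry at 488/530 nm. Three independent experiments.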

Molecules are shown by their SMILES. Active and inactive are the calls of the source. The calls are words filed in the database; no cut-off is given here.

Results on one molecule are retold here after ChEMBL document CHEMBL4138318, “Discovery of 5-Cyano-6-phenylpyrimidin Derivatives Containing an Acylurea Moiety as Orally Bioavailable Reversal Agents against P-Glycoprotein-Mediated Mutidrug Resistance” (J Med Chem, 2018).

By IC50 is commonly meant the concentration that inhibits the measured activity by half.

T1 sequence (P08183 whole entry): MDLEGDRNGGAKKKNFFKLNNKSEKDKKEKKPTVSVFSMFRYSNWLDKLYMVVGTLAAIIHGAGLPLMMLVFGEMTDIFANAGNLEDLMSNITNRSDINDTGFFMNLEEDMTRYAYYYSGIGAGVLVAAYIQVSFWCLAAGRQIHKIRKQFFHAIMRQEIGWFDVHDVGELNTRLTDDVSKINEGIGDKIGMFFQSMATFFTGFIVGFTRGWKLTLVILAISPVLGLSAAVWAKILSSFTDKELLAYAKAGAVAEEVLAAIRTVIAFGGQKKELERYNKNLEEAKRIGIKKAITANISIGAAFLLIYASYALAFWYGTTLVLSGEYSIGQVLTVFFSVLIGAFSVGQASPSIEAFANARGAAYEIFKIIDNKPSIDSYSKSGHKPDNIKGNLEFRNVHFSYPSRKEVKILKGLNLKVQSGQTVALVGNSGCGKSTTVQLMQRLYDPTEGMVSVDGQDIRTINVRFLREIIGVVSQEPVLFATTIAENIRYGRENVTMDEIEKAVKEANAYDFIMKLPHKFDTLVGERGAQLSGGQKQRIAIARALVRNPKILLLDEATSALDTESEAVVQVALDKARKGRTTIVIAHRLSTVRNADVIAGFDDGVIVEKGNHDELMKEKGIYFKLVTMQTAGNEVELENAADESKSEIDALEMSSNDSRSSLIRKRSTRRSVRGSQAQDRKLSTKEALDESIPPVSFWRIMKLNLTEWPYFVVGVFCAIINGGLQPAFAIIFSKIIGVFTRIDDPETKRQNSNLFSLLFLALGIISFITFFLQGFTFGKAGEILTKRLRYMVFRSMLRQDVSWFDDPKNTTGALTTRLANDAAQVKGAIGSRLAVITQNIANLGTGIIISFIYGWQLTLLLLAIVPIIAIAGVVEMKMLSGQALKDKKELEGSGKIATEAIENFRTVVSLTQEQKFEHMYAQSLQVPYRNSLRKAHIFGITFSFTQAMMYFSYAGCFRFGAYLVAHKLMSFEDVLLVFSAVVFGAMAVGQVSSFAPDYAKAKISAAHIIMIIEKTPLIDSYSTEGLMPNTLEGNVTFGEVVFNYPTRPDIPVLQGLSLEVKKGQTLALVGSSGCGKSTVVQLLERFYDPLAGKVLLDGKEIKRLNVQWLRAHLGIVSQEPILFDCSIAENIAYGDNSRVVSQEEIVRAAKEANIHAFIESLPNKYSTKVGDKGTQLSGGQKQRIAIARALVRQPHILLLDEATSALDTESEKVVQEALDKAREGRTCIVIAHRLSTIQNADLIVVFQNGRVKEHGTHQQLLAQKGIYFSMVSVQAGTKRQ

For the molecule `COc1cc(-c2nc(SCC(=O)NC(=O)Nc3ccccn3)nc(Nc3cccc(Cl)c3)c2C#N)cc(OC)c1OC`, the “inhibition (INH)” value was “Active” in series [1]; “Dose-dependent effect” in series [4]; “Dose-dependent effect” in series [7]; “Active” in series [9]; “Dose-dependent effect” in series [10]. In addition, the viability at 72 h, 2 µM in series [2] is above 90%. In addition, the “fold change (FC)” value was 72.17 in series [3], 3.85 in series [11], 1.13 in [12] and 1.14 in series [13]. The outcome with SW620/AD300 [5], in the series with SW620/AD300 [6], in the series with SW-620 [8] and in the series with SW620/AD300 [14] was inactive. Moreover, on Cytochrome P450 3A4, the IC50 was determined as 17.2 µM. The result in the series on SW620/AD300 [15] was Active. The Activity result in the series on Mus musculus is recorded as “Non-Toxic”. Also, the inhibition result with SW-620 [16] was “inactive”.
